Measurements published in PubChem BioAssay AID624366 (Broad Institute, 2012).
Several values for one entry are separate records, joined by “and”; a condition that tells them apart may be missing. Equal values may be shown once. Activity calls are given as the source filed them.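 Rule for the calls: active = signal drop with fitted AC50 no more than twice the top valid dose in every repeat run; inconclusive = mixed run calls, flat 30 to 70% drop, or poor fit; inactive = the rest.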

Test system: SK-MEL-5 viability, CellTiter-Glo ATP luminescence, 24 h
Experiment: ATP-based viability of SK-MEL-5 melanoma cells – cell-based, CellTiter-Glo luminescence, dry powder, set 4, orthogonal assay for MITF inhibitor project, dose response (AID 624366)
Procedure, shortened: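 assay system = parental SK-MEL-5 melanoma cells | input = 3000 cells/well | buffer or medium = phenol red-free growth medium | detection = ATP luminescence, CellTiter-Glo | measure = cell viability inferred from cellular ATP content | compound dosing = pin-transferred multi-dose series | incubation = 24 h treatment at 37 °C, 5 min RT read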

Work on `O=C1C(Nc2ccccc2)=C(N2CCCCC2)C(=O)c2ccccc21` yielded an AC50 of 25.3 µM.
Compound `CN1CCN(C2=C(Nc3ccccc3)C(=O)c3ccccc3C2=O)CC1` has an AC50 of 34.2 µM.
In the case of `O=C(NC1=C(N2CCOCC2)C(=O)c2ccccc2C1=O)c1ccc(Br)cc1`, the AC50 is reported as > 70 µM (inactive).
`O=C1C(NS(=O)(=O)c2ccccc2)=C(c2ccccc2)C(=O)c2ccccc21` was tested, and the AC50 was > 70 µM (inactive).
In the case of `NC1=CC(=O)c2ccccc2C1=O`, the AC50 is reported as 11 µM.
In the case of `NC1=C(NS(=O)(=O)c2ccc(Br)cc2)C(=O)c2ccccc2C1=O`, the AC50 is reported as 28.1 µM.
`C=CCNC1=C(Cl)C(=O)c2ccccc2C1=O` gave an AC50 of 15.4 µM.
In the case of `O=C1C(Nc2ccccc2)=C(N2CCSCC2)C(=O)c2ccccc21`, the AC50 is reported as > 70 µM (inactive).
Work on `CCN1CCN(C2=C(NC(=O)c3ccc(Br)cc3)C(=O)c3ccccc3C2=O)CC1` yielded an AC50 of 11 µM.
In the case of `COC1=C(NS(=O)(=O)c2ccccc2)C(=O)c2ccccc2C1=O`, the AC50 is reported as 15.8 µM.
For `NC1=C(NC(=O)c2ccccc2)C(=O)c2ccccc2C1=O`, the AC50 was 12.3 µM.
For `CN1CCN(C2=C(NS(=O)(=O)c3ccc(Br)s3)C(=O)c3ccccc3C2=O)CC1`, the AC50 was 23.6 µM.
For `CCN(CC)CCNC1=C(Nc2ccccc2)C(=O)c2ccccc2C1=O`, the AC50 was > 70 µM (inactive).
With `CCN1CCN(C2=C(NS(=O)(=O)c3ccc(Br)s3)C(=O)c3ccccc3C2=O)CC1` the AC50 was > 70 µM (inactive).
`O=C1C(NS(=O)(=O)c2ccc(Br)s2)=C(N2CCOCC2)C(=O)c2ccccc21` gave an AC50 of 27.6 µM.
For `O=C(NC1=C(N2CCSCC2)C(=O)c2ccccc2C1=O)c1ccc(Br)cc1`, the AC50 was > 70 µM (inactive).
In the case of `NC1=C(NS(=O)(=O)c2ccccc2)C(=O)c2ccccc2C1=O`, the AC50 is reported as 14 µM.
`CC(=O)N(C)C1=C(N2CCN(C)CC2)C(=O)c2ccccc2C1=O` showed an AC50 of 5.48 µM.
In the case of `CC1CCN(CC(CS(=O)(=O)c2ccc([N+](=O)[O-])cc2)N2CCC(C)CC2)CC1` (stereo not given), the AC50 is reported as > 70 µM (inactive).
`NC1=C(c2ccc(OC(F)(F)F)cc2)C(=O)c2ccccc2C1=O` was tested, and the AC50 was > 70 µM (inactive).
`CN1CCN(C2=C(NC(=O)c3ccc(Br)cc3)C(=O)c3ccccc3C2=O)CC1` gave an AC50 of 8 µM.
`O=C1C=C(NS(=O)(=O)c2ccc(Br)cc2)C(=O)c2ccccc21` showed an AC50 of 10 µM.
`COC1=C(Nc2ccccc2)C(=O)c2ccccc2C1=O` showed an AC50 of 3.02 µM.
`C=CCNC1=C(N(C)C(C)=O)C(=O)c2ccccc2C1=O` gave an AC50 of 0.843 µM.
Work on `O=C1C(NS(=O)(=O)c2ccc(Br)s2)=C(N2CCCCC2)C(=O)c2ccccc21` yielded an AC50 of 23.9 µM.
In the case of `O=C1C(Nc2ccccc2)=C(c2ccccc2)C(=O)c2ccccc21`, the AC50 is reported as 27.3 µM.
With `O=C(NC1=C(N2CCCCC2)C(=O)c2ccccc2C1=O)c1ccc(Br)cc1` the AC50 was > 70 µM (inactive).
For `COC1=C(NS(=O)(=O)c2cccs2)C(=O)c2ccccc2C1=O`, the AC50 was 23.7 µM.
For `Cc1nc2ccccc2n1/N=C/c1ccc([N+](=O)[O-])s1`, the AC50 was > 70 µM (inactive).
For `CC(=O)N(C)C1=C(N2CCCCC2)C(=O)c2ccccc2C1=O`, the AC50 was 6.71 µM.
For `O=C1C=C(NS(=O)(=O)c2ccccc2)C(=O)c2ccccc21`, the AC50 was 5.83 µM.
`CCN(CC)CCCNC1=C(Nc2ccccc2)C(=O)c2ccccc2C1=O` was tested, and the AC50 was 24.4 µM.
With `C=C1C(=O)OC2C1CC/C(C)=C\CCC1(C)OC21` (stereo not given) the AC50 was > 70 µM (inactive).
For `COC1=C(NS(=O)(=O)c2ccc(Br)cc2)C(=O)c2ccccc2C1=O`, the AC50 was 11.3 µM.
With `O=C1C(Nc2ccccc2)=C(NS(=O)(=O)c2ccccc2[N+](=O)[O-])C(=O)c2ccccc21` the AC50 was > 70 µM (inactive).
With `C[C@@H](NC1=C(Nc2ccccc2)C(=O)c2ccccc2C1=O)c1ccccc1` the AC50 was > 70 µM (inactive).
With `NC1=C(NS(=O)(=O)c2cccs2)C(=O)c2ccccc2C1=O` the AC50 was 11.3 µM.
For `O=C1C=C(Nc2ccccc2)C(=O)c2ccccc21`, the AC50 was 3.44 µM and 3.95 µM.
`CNC1=CC(=O)c2ccccc2C1=O` was tested, and the AC50 was > 70 µM (inactive).
For `O=C1C=C(NS(=O)(=O)c2cccs2)C(=O)c2ccccc21`, the AC50 was 9.28 µM.
